Data from ChEMBL document CHEMBL2021883, “Amino acid, dipeptide and pseudodipeptide conjugates of ring-substituted 8-aminoquinolines: synthesis and evaluation of anti-infective, β-haematin inhibition and cytotoxic activities” (Eur J Med Chem, 2012).
Values after ≈ are worked out from the molar mass of the structure shown. Active and inactive are the calls of the source. Unless noted, the rule behind the calls is not given here.

What was measured:
Plasmodium falciparum [1] = assay: Antimalarial activity against chloroquine-resistant Plasmodium falciparum W2 assessed as plasmodial LDH activity; format: functional, organism-based
Staphylococcus aureus [2] = assay: Antimicrobial activity against methicillin-resistant Staphylococcus aureus ATCC 43300 by CLSI method; format: functional, organism-based
[3] = Inhibition of beta-hematin formation; format: functional
Nakaseomyces glabratus [4] = assay: Antifungal activity against Candida glabrata at 20 ug/ml; format: functional, organism-based
Procedure, shortened: (§1)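 Broth dilution antifungal testing followed the NCCLS reference method for yeasts, with 20 as the highest test concentration. MIC was the lowest concentration with no detectable growth. MFC was the lowest concentration killing the organism.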

Cryptococcus neoformans [5] = assay: Fungicidal activity against Cryptococcus neoformans at 20 ug/ml; format: functional, organism-based; procedure, shortened: as §1
Leishmania donovani = assay: Antileishmanial activity against Leishmania donovani promastigote by Alamar Blue assay; format: functional, organism-based
Pichia kudriavzevii [6] = assay: Antifungal activity against Candida krusei at 20 ug/ml; format: functional, organism-based; procedure, shortened: as §1
Escherichia coli = assay: Antimicrobial activity against Escherichia coli ATCC 35218 by CLSI method; format: functional, organism-based
Aspergillus fumigatus = assay: Antifungal activity against Aspergillus fumigatus; format: functional, organism-based
Procedure, shortened: (§2)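 Yeasts and A. fumigatus were tested by broth microdilution following the NCCLS antifungal standards. The highest test concentration was 20.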

Candida albicans [7] = assay: Antifungal activity against Candida albicans at 20 ug/ml; format: functional, organism-based; procedure, shortened: as §1
[8] = tested on: Mycobacterium intracellulare; assay: Antimicrobial activity against Mycobacterium intracellulare ATCC 23068 by Franzblau method; format: functional, organism-based
Pichia kudriavzevii [9] = assay: Fungicidal activity against Candida krusei at 20 ug/ml; format: functional, organism-based; procedure, shortened: as §1
Candida albicans [10] = assay: Fungicidal activity against Candida albicans at 20 ug/ml; format: functional, organism-based; procedure, shortened: as §1
Plasmodium falciparum [11] = assay: Antimalarial activity against chloroquine-sensitive Plasmodium falciparum D6 assessed as plasmodial LDH activity; format: functional, organism-based
Staphylococcus aureus [12] = assay: Antimicrobial activity against Staphylococcus aureus ATCC 29213 by CLSI method; format: functional, organism-based
Cryptococcus neoformans [13] = assay: Antifungal activity against Cryptococcus neoformans; format: functional, organism-based; procedure, shortened: as §2
Vero = assay: Cytotoxicity against african green monkey Vero cells upto 23.8 […] by neutral dye assay; format: cell-based, Chlorocebus sabaeus
Procedure, shortened: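 Vero monkey kidney cells were exposed to compound up to a highest concentration of 23.8, with viability read by neutral red uptake.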

Nakaseomyces glabratus [14] = assay: Fungicidal activity against Candida glabrata at 20 ug/ml; format: functional, organism-based; procedure, shortened: as §1
Pseudomonas aeruginosa = assay: Antimicrobial activity against Pseudomonas aeruginosa ATCC 27853 by CLSI method; format: functional, organism-based
Procedure, shortened: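 Antibacterial testing used CLSI/NCCLS broth dilution for aerobically growing bacteria, with 20 as the highest test concentration.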

Plasmodium berghei [15] = assay: Antimalarial activity against Plasmodium berghei blood-schizont in mouse malaria model assessed as elimination of parasitemia at 25 mg/kg, po for 4 days for 4 days measured after 7 days; format: functional, organism-based; set-up: dose 25 mg/kg
Procedure, shortened: (§3)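 P. berghei-infected mice, 6 per group, received compound orally once daily for 4 days at 10, 25, 50 or 100 mg/kg/day. "Active" meant all treated animals were parasitaemia-negative up to D+7. "Curative" meant complete parasite elimination with survival to D+60. Outcomes were recorded as cured/total.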

[16] = Selectivity index, ratio of IC50 for african green monkey Vero cells to IC50 for chloroquine-sensitive Plasmodium falciparum D6; format: toxicity, cell-based; settings: Vero cells versus Plasmodium falciparum D6, read-out: Ratio IC50
[17] = Ratio of chloroquine IC50 to compound IC50 for inhibition of beta-hematin formation
Plasmodium berghei [18] = assay: Antimalarial activity against Plasmodium berghei blood-schizont in mouse malaria model assessed as elimination of parasitemia at 10 mg/kg, po for 4 days for 4 days measured after 7 days; format: functional, organism-based; set-up: dose 10 mg/kg; procedure, shortened: as §3
[19] = Selectivity index, ratio of IC50 for african green monkey Vero cells to IC50 for chloroquine-resistant Plasmodium falciparum W2; format: toxicity, cell-based; settings: Vero cells versus Plasmodium falciparum W2, read-out: Ratio IC50
Plasmodium berghei [20] = assay: Antimalarial activity against Plasmodium berghei blood-schizont in mouse malaria model assessed as disease curative activity at 100 mg/kg, po after 60 days; format: functional; procedure, shortened: as §3
Plasmodium berghei [21] = assay: Antimalarial activity against Plasmodium berghei blood-schizont in mouse malaria model assessed as elimination of parasitemia at 50 mg/kg, po for 4 days for 4 days measured after 7 days; format: functional, organism-based; set-up: dose 50 mg/kg; procedure, shortened: as §3

In the case of `COc1cc(NC(C)CCCNC(=O)CC[C@@H](NC(=O)[C@H](N)CCCCN)C(=O)O)c2nc(C(C)(C)C)ccc2c1` (some centres undefined), the IC50 (Plasmodium falciparum [1]) is reported as “Not Active”, the Activity (Staphylococcus aureus [2]) is reported as “inactive” and the IC50 [3] is reported as > 1000 µM. For the same compound, the Activity (Nakaseomyces glabratus [4]) was “inactive”, the Activity (Cryptococcus neoformans [5]) was “inactive” and the IC50 (Leishmania donovani) was “Not Active”. The IC90 (Leishmania donovani) was “inactive”, the Activity (Pichia kudriavzevii [6]) was “inactive” and the Activity (Escherichia coli) was “inactive”. For the same compound, the Activity (Aspergillus fumigatus) was “inactive”, the Activity (Candida albicans [7]) was “inactive” and the Activity [8] was “inactive”. The Activity (Pichia kudriavzevii [9]) was “inactive”, the Activity (Candida albicans [10]) was “inactive” and the IC50 (Plasmodium falciparum [11]) was “Not Active”. For the same compound, the Activity (Staphylococcus aureus [12]) was “inactive”, the IC50 (Cryptococcus neoformans [13]) was 15.2 µg/mL (≈ 26.5 µM) and the MIC (Cryptococcus neoformans [13]) was 20 µg/mL (≈ 34.9 µM). The IC50 (Vero) was “Non-toxic”, the Activity (Nakaseomyces glabratus [14]) was “inactive” and the Activity (Pseudomonas aeruginosa) was “inactive”.

For `COc1cc(NC(C)CCCNC(=O)C[C@H](NC(=O)[C@@H](N)CCCCN)C(=O)O)c2ncccc2c1` (some centres undefined), the IC50 (Plasmodium falciparum [1]; Plasmodium falciparum, W2, read-out: IC50) was 0.26 µg/mL (≈ 0.517 µM), the Activity (Staphylococcus aureus [2]) was “inactive” and the Activity (Plasmodium berghei [15]) was “Active”. For the same compound, the IC50 [3] was 5.8 µM, the IC50 (Leishmania donovani) was “Not Active” and the IC90 (Leishmania donovani) was “inactive”. For the same compound, the Activity (Escherichia coli) was “inactive”, the selectivity ratio [16] was > 183 and the Ratio IC50 [17] was 16. The Activity [8] was “inactive”, the Activity (Plasmodium berghei [18]) was “Active” and the selectivity ratio [19] was > 91.5. The IC50 (Plasmodium falciparum [11]; Plasmodium falciparum, D6, read-out: IC50) was 0.13 µg/mL (≈ 0.259 µM), the Activity (Staphylococcus aureus [12]) was “inactive” and the IC50 (Vero) was “Non-toxic”. The Activity (Plasmodium berghei [20]) was 100%, the Activity (Plasmodium berghei [21]) was “Active” and the Activity (Pseudomonas aeruginosa) was “inactive”.
